According to ChEMBL document CHEMBL4130379, “Design, synthesis and bioevaluation of antitubulin agents carrying diaryl-5,5-fused-heterocycle scaffold” (Eur J Med Chem, 2017):
Activity calls are given as the source filed them. The calls are words filed in the database; no cut-off is given here.

Tests used:
A549 = experiment: Antiproliferative activity against human A549 cells after 72 hrs by MTT assay; type: functional, cell-based; conditions: A549, 72 h
In short: (§1)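 MTT assay on human SGC-7901 gastric adenocarcinoma, A549 lung adenocarcinoma and HT-1080 fibrosarcoma cells. The read-out was the half maximal inhibitory concentration (IC50). SMART and ABI were run in parallel as positive controls.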

SGC-7901 [1] = experiment: Antiproliferative activity against human SGC7901 cells after 72 hrs by MTT assay; type: functional, cell-based; conditions: SGC-7901, 72 h; in short: as §1
HT-1080 = experiment: Antiproliferative activity against human HT1080 cells after 72 hrs by MTT assay; type: functional, cell-based; conditions: HT-1080, 72 h; in short: as §1
SGC-7901 [2] = experiment: Cell cycle arrest in human SGC7901 cells assessed as decrease in cell levels at G0/G1 phase at 0.044 uM after 6 to 72 hrs by propidium iodide staining-based flow cytometry; type: functional
In short: (§2)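 Time-course study in SGC-7901 cells treated with test agent. Cell cycle distribution (sub-G1, G0/G1, S, G2/M) and polyploidy were analysed by flow cytometry at successive time points.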

SGC-7901 [3] = experiment: Cell cycle arrest in human SGC7901 cells assessed as induction of polyploidy at S phase at 0.044 uM after 24 hrs by propidium iodide staining-based flow cytometry; type: functional; in short: as §2
Sus scrofa = species on record: Sus scrofa; experiment: Inhibition of porcine brain tubulin polymerization preincubated for 1 min followed by GTP addition measured at 1 min intervals for 90 mins by spectrophotometric method
[4] = as above
SGC-7901 [5] = experiment: Cell cycle arrest in human SGC7901 cells assessed as accumulation at G2/M phase at 0.044 uM by propidium iodide staining-based flow cytometry; type: functional; conditions: TDE = time-dependent effect; in short: as §2
SGC-7901 [6] = experiment: Cell cycle arrest in human SGC7901 cells assessed as decrease in cell levels at S phase at 0.044 uM after 6 to 72 hrs by propidium iodide staining-based flow cytometry; type: functional; in short: as §2
Homo sapiens = species on record: Homo sapiens; experiment: Induction of cytoplasmic microtubule network disassembly in human SGC7901 cells at 2 times antiproliferative IC50 after 48 hrs by DAPI staining-based immunofluorescence microscopic method; type: cell-based
SGC-7901 [7] = experiment: Cell cycle arrest in human SGC7901 cells assessed as accumulation at sub-G1 phase at 0.044 uM after 6 to 72 hrs by propidium iodide staining-based flow cytometry; type: functional; in short: as §2

`COc1cccc(-c2nnc3sc(-c4ccc(OC)c([N+](=O)[O-])c4)nn23)c1` showed an IC50 (A549) of 29.5 µM, an IC50 (SGC-7901 [1]) of 34.7 µM and an IC50 (HT-1080) of 33 µM.
With `COc1ccc(-c2cc3[nH]nc(-c4cc(OC)c(OC)c(OC)c4)n3n2)cc1[N+](=O)[O-]` the IC50 (A549) was 58.2 µM, the IC50 (SGC-7901 [1]) was 48.3 µM and the IC50 (HT-1080) was 35.6 µM.
In the case of `COc1ccc(-c2nn3c(-c4ccc(OC)c(OC)c4OC)nnc3s2)cc1`, the IC50 (A549) is reported as 2.29 µM, the IC50 (SGC-7901 [1]) is reported as 3.75 µM and the IC50 (HT-1080) is reported as 1.88 µM.
With `COc1ccc(-c2cc3[nH]nc(-c4cc(OC)c(OC)c(OC)c4)n3n2)cc1` the IC50 (A549) was 26.4 µM, the IC50 (SGC-7901 [1]) was 26.8 µM and the IC50 (HT-1080) was 26.5 µM.
For `COc1cc(-c2n[nH]c3cc(-c4ccc(C)cc4)nn23)cc(OC)c1OC`, the IC50 (A549) was 29.3 µM, the IC50 (SGC-7901 [1]) was 33.5 µM and the IC50 (HT-1080) was 51.3 µM.
With `COc1ccc(-c2nn3c(-c4cc(OC)c(OC)c(OC)c4)nnc3s2)cc1N` the Activity (SGC-7901 [2]) was “Active”, the Activity (SGC-7901 [3]) was “Active” and the inhibition (Sus scrofa) was “Dose-dependent effect”. For the same compound, the IC50 [4] was 770 nM, the IC50 (A549) was 0.029 µM and the Activity (SGC-7901 [5]) was “Tde”. The IC50 (SGC-7901 [1]) was 0.022 µM, the IC50 (HT-1080) was 0.027 µM and the Activity (SGC-7901 [6]) was “Active”. The Activity (Homo sapiens) was “Active” and the Activity (SGC-7901 [7]) was “Active”.
Compound `COc1cccc(-c2nnc3sc(-c4ccc(OC)c(N)c4)nn23)c1` has an IC50 (A549) of 0.12 µM, an IC50 (SGC-7901 [1]) of 0.059 µM and an IC50 (HT-1080) of 0.088 µM.
For `COc1ccc(-c2nn3c(-c4ccc5c(c4)OCO5)nnc3s2)cc1[N+](=O)[O-]`, the IC50 (A549) was 32.8 µM, the IC50 (SGC-7901 [1]) was 37.8 µM and the IC50 (HT-1080) was 30.3 µM.
`COc1ccc(-c2nnc3sc(-c4ccc(OC)c(N)c4)nn23)cc1` gave an IC50 (A549) of 14.9 µM, an IC50 (SGC-7901 [1]) of 14.2 µM and an IC50 (HT-1080) of 16.4 µM.
For `COc1ccc(-c2nn3c(-c4ccc5c(c4)OCO5)nnc3s2)cc1`, the IC50 (A549) was 29.7 µM, the IC50 (SGC-7901 [1]) was 25.6 µM and the IC50 (HT-1080) was 24.5 µM.
Compound `COc1ccc(-c2cc3[nH]nc(-c4cc(OC)c(OC)c(OC)c4)n3n2)cc1N` has an IC50 (A549) of 17.4 µM, an IC50 (SGC-7901 [1]) of 13.8 µM and an IC50 (HT-1080) of 17.8 µM.
With `COc1ccc(-c2nn3c(-c4ccc(OC)c(OC)c4)nnc3s2)cc1N` the IC50 (A549) was 0.522 µM, the IC50 (SGC-7901 [1]) was 0.083 µM and the IC50 (HT-1080) was 0.339 µM.
In the case of `COc1ccc(-c2nn3c(-c4ccc(OC)c(OC)c4OC)nnc3s2)cc1[N+](=O)[O-]`, the IC50 (A549) is reported as 33.8 µM, the IC50 (SGC-7901 [1]) is reported as 32.5 µM and the IC50 (HT-1080) is reported as 35.1 µM.
Work on `COc1ccc(-c2nnc3sc(-c4ccc(OC)c([N+](=O)[O-])c4)nn23)cc1OC` yielded an IC50 (A549) of 30.4 µM, an IC50 (SGC-7901 [1]) of 37.7 µM and an IC50 (HT-1080) of 32.8 µM.
With `COc1ccc(-c2nnc3sc(-c4ccc(OC)c([N+](=O)[O-])c4)nn23)cc1` the IC50 (A549) was 26.9 µM, the IC50 (SGC-7901 [1]) was 22.1 µM and the IC50 (HT-1080) was 27.3 µM.
With `COc1ccc(-c2nnc3sc(-c4ccc(C)cc4)nn23)c(OC)c1OC` the IC50 (A549) was 0.803 µM, the IC50 (SGC-7901 [1]) was 0.186 µM and the IC50 (HT-1080) was 0.089 µM.
`COc1ccc(-c2nn3c(-c4ccc5c(c4)OCO5)nnc3s2)cc1N` gave an IC50 (A549) of 0.272 µM, an IC50 (SGC-7901 [1]) of 0.057 µM and an IC50 (HT-1080) of 0.327 µM.
`COc1cc(C(=O)c2csc(-c3ccccc3)n2)cc(OC)c1OC` gave an IC50 (A549) of 0.029 µM, an IC50 (SGC-7901 [1]) of 0.019 µM and an IC50 (HT-1080) of 0.028 µM. For the same compound, the Activity (Homo sapiens) was “Active”.
`COc1ccc(-c2nn3c(-c4cc(OC)c(OC)c(OC)c4)nnc3s2)cc1[N+](=O)[O-]` gave an IC50 (A549) of 26.5 µM, an IC50 (SGC-7901 [1]) of 23.2 µM and an IC50 (HT-1080) of 30.2 µM.
Compound `COc1cc(C(=O)c2c[nH]c(-c3ccccc3)n2)cc(OC)c1OC` has an IC50 (A549) of 0.98 µM, an IC50 (SGC-7901 [1]) of 0.81 µM and an IC50 (HT-1080) of 0.15 µM.
Work on `COc1ccc(-c2nn3c(-c4ccc(OC)c(OC)c4OC)nnc3s2)cc1N` yielded an IC50 (A549) of 0.082 µM, an IC50 (SGC-7901 [1]) of 0.062 µM and an IC50 (HT-1080) of 0.073 µM.
`Cc1ccc(-c2nn3c(-c4ccc5c(c4)OCO5)nnc3s2)cc1` showed an IC50 (A549) of 27.7 µM, an IC50 (SGC-7901 [1]) of 24 µM and an IC50 (HT-1080) of 26.8 µM.
With `COc1cc(-c2n[nH]c3cc(-c4ccc(Cl)cc4)nn23)cc(OC)c1OC` the IC50 (A549) was 1.21 µM, the IC50 (SGC-7901 [1]) was 6.12 µM and the IC50 (HT-1080) was 6.81 µM.
